For assay [1], the system named is J774.A1. As to the kind of experiment: Antiproliferative activity against mouse J774A1 cells after 72 hrs by MTT conversion assay. It is filed as cell-based. The following applies: J774.A1, 72 h. In short, it runs like this:
(§1)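 Cells (3.4 × 10^4 per well) adhered 2 h at 37 °C, 5% CO2; medium replaced with fresh medium and 1:4 serial dilutions of test compound added, then incubated 72 h; 6-mercaptopurine serial dilutions in some experiments. Viability by MTT conversion, OD read at 620 nm; % dead cells = 100 − (OD treated/OD control) × 100.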
(In general: Tetrazolium dyes change colour on reduction, which living cells bring about.)

Assay [2] deals with HEK293. As to the kind of experiment: Antiproliferative activity against HEK293 cells after 72 hrs by MTT conversion assay. It is filed as cell-based, Homo sapiens. In a few lines:
as §1

Assay [3] relates to WEHI-164. The assay is described as follows: Antiproliferative activity against mouse WEHI164 cells after 72 hrs by MTT conversion assay. It is filed as functional, cell-based. In a few lines:
as §1

Where [4] appears, read: Homo sapiens, HEK293, 72 h, read-out: IC50.
Setting [5] is: Mus musculus, WEHI-164, 72 h, read-out: IC50.

For orientation: IC50 means the midpoint of a concentration-inhibition curve.

For the molecule `CC(=O)N[C@H]1[C@H](O[C@H]2CC[C@]3(C)[C@H]4CC=C5[C@@H]6CC(C)(C)CC[C@]6(C(=O)O[C@@H]6O[C@H](COC(C)=O)[C@@H](O)[C@H](O[C@@H]7OC[C@@H](O)[C@H](O)[C@H]7O)[C@H]6O[C@@H]6OC[C@@H](O)[C@H](O[C@@H]7OC[C@](O)(CO)[C@H]7O)[C@H]6O)[C@H](O)C[C@@]5(C)[C@]4(C)CC[C@H]3C2(C)C)O[C@H](CO[C@@H]2OC[C@H](O)[C@H](O[C@@H]3OC[C@@H](O)[C@H](O)[C@H]3O)[C@H]2O)[C@@H](O[C@@H]2O[C@H](CO)[C@@H](O)[C@H](O)[C@H]2O)[C@@H]1O`, the IC50 was 2900 nM in assay [1], “Not Traceable” in assay [2] (hek293) and “Not Traceable” in assay [3] (wehi-164).
As for `C=C[C@@](C)(O)CC/C=C(\C)C(=O)O[C@@H]1[C@@H](OC(=O)/C=C/c2ccccc2)[C@H](O[C@H]2[C@H](O)[C@@H](COC(C)=O)O[C@@H](OC(=O)[C@]34CCC(C)(C)C[C@H]3C3=CC[C@@H]5[C@@]6(C)CC[C@H](O[C@@H]7O[C@H](CO[C@@H]8OC[C@H](O)[C@H](O[C@@H]9OC[C@@H](O)[C@H](O)[C@H]9O)[C@H]8O)[C@@H](O[C@@H]8O[C@H](CO)[C@@H](O)[C@H](O)[C@H]8O)[C@H](O)[C@H]7NC(C)=O)C(C)(C)[C@@H]6CC[C@@]5(C)[C@]3(C)C[C@H]4O)[C@@H]2O[C@@H]2OC[C@@H](O)[C@H](O[C@@H]3OC[C@](O)(CO)[C@H]3O)[C@H]2O)OC[C@H]1O`, the IC50 in assay [1] came out at 840 nM; in assay [2] (setting [4]) it was 360 nM; in assay [3] (setting [5]), 380 nM.
Regarding `CC(=O)N[C@H]1[C@H](O[C@H]2CC[C@]3(C)[C@H]4CC=C5[C@@H]6CC(C)(C)CC[C@]6(C(=O)O[C@@H]6O[C@H](CO)[C@@H](O)[C@H](O[C@@H]7OC[C@@H](O)[C@H](O)[C@H]7O)[C@H]6O[C@@H]6OC[C@@H](O)[C@H](O[C@@H]7OC[C@](O)(CO)[C@H]7O)[C@H]6O)[C@H](O)C[C@@]5(C)[C@]4(C)CC[C@H]3C2(C)C)O[C@H](CO[C@@H]2OC[C@H](O)[C@H](O[C@@H]3OC[C@@H](O)[C@H](O)[C@H]3O)[C@H]2O)[C@@H](O[C@@H]2O[C@H](CO)[C@@H](O)[C@H](O)[C@H]2O)[C@@H]1O`, the values for the IC50 in assay [1], in assay [2] (hek293) and in assay [3] (wehi-164) were 1200 nM, “Not Traceable” and “Not Traceable”, respectively.
As to `C=C[C@](C)(O)CC/C=C(\C)C(=O)O[C@@H]1[C@@H](O)[C@H](O[C@H]2[C@H](O)[C@@H](COC(C)=O)O[C@@H](OC(=O)[C@]34CCC(C)(C)C[C@H]3C3=CC[C@@H]5[C@@]6(C)CC[C@H](O[C@@H]7O[C@H](CO[C@@H]8OC[C@H](O)[C@H](O[C@@H]9OC[C@@H](O)[C@H](O)[C@H]9O)[C@H]8O)[C@@H](O[C@@H]8O[C@H](CO)[C@@H](O)[C@H](O)[C@H]8O)[C@H](O)[C@H]7NC(C)=O)C(C)(C)[C@@H]6CC[C@@]5(C)[C@]3(C)C[C@H]4O)[C@@H]2O[C@@H]2OC[C@@H](O)[C@H](O[C@@H]3OC[C@](O)(CO)[C@H]3O)[C@H]2O)OC[C@H]1O`, the IC50 in assay [1] worked out at 520 nM; in assay [2] (setting [4]), 270 nM; in assay [3] (setting [5]), 490 nM.
Consider `CC(=O)N[C@H]1[C@H](O[C@H]2CC[C@]3(C)[C@H]4CC=C5[C@@H]6CC(C)(C)CC[C@]6(C(=O)O[C@@H]6O[C@H](COC(C)=O)[C@@H](O)[C@H](O[C@@H]7OC[C@@H](O)[C@H](O)[C@H]7O)[C@H]6O[C@@H]6OC[C@@H](O)[C@H](O[C@@H]7OC[C@](O)(CO)[C@H]7O)[C@H]6O)[C@H](O)C[C@@]5(C)[C@]4(C)CC[C@H]3C2(C)C)O[C@H](CO[C@@H]2OC[C@H](O)[C@H](O[C@@H]3OC[C@H](O)[C@H](O)[C@H]3O)[C@H]2O)[C@@H](O[C@@H]2O[C@H](CO)[C@@H](O)[C@H](O)[C@H]2O)[C@@H]1O`, for which the IC50 in assay [1] is 3100 nM; in assay [2] (hek293) it was “Not Traceable”; in assay [3] (wehi-164), “Not Traceable”.
In the case of `C=C[C@](C)(O)CC/C=C(\C)C(=O)O[C@@H]1[C@@H](O)[C@H](O[C@H]2[C@H](O)[C@@H](COC(C)=O)O[C@@H](OC(=O)[C@]34C[C@H](O)C(C)(C)C[C@H]3C3=CC[C@@H]5[C@@]6(C)CC[C@H](O[C@@H]7O[C@H](CO[C@@H]8OC[C@H](O)[C@H](O[C@@H]9OC[C@@H](O)[C@H](O)[C@H]9O)[C@H]8O)[C@@H](O[C@@H]8O[C@H](CO)[C@@H](O)[C@H](O)[C@H]8O)[C@H](O)[C@H]7NC(C)=O)C(C)(C)[C@@H]6CC[C@@]5(C)[C@]3(C)C[C@H]4O)[C@@H]2O[C@@H]2OC[C@@H](O)[C@H](O[C@@H]3OC[C@](O)(CO)[C@H]3O)[C@H]2O)OC[C@H]1O`, the figures for the IC50 in assay [1], in assay [2] (setting [4]) and in assay [3] (setting [5]) were 31 nM, 250 nM and 100 nM, respectively.
The like results for `C=C[C@@](C)(O)CC/C=C(\C)C(=O)O[C@@H]1[C@@H](OC(=O)/C=C/c2ccccc2)[C@H](O[C@H]2[C@H](O)[C@@H](COC(C)=O)O[C@@H](OC(=O)[C@]34C[C@H](O)C(C)(C)C[C@H]3C3=CC[C@@H]5[C@@]6(C)CC[C@H](O[C@@H]7O[C@H](CO[C@@H]8OC[C@H](O)[C@H](O[C@@H]9OC[C@H](O)[C@H](O)[C@H]9O)[C@H]8O)[C@@H](O[C@@H]8O[C@H](CO)[C@@H](O)[C@H](O)[C@H]8O)[C@H](O)[C@H]7NC(C)=O)C(C)(C)[C@@H]6CC[C@@]5(C)[C@]3(C)C[C@H]4O)[C@@H]2O[C@@H]2OC[C@@H](O)[C@H](O[C@@H]3OC[C@](O)(CO)[C@H]3O)[C@H]2O)OC[C@H]1O` were, in that order, 3000 nM, 2800 nM and 2700 nM.
The like results for `CC(=O)N[C@H]1[C@H](O[C@H]2CC[C@]3(C)[C@H]4CC=C5[C@@H]6CC(C)(C)[C@@H](O)C[C@]6(C(=O)O[C@@H]6O[C@H](COC(C)=O)[C@@H](O)[C@H](O[C@@H]7OC[C@@H](O)[C@H](O)[C@H]7O)[C@H]6O[C@@H]6OC[C@@H](O)[C@H](O[C@@H]7OC[C@](O)(CO)[C@H]7O)[C@H]6O)[C@H](O)C[C@@]5(C)[C@]4(C)CC[C@H]3C2(C)C)O[C@H](CO[C@@H]2OC[C@H](O)[C@H](O[C@@H]3OC[C@@H](O)[C@H](O)[C@H]3O)[C@H]2O)[C@@H](O[C@@H]2O[C@H](CO)[C@@H](O)[C@H](O)[C@H]2O)[C@@H]1O` were, in that order, 2200 nM, 3900 nM and 2000 nM.
The like results for `CC(=O)N[C@H]1[C@H](O[C@H]2CC[C@]3(C)[C@H]4CC=C5[C@@H]6CC(C)(C)CC[C@]6(C(=O)O[C@@H]6O[C@H](COC(C)=O)[C@@H](O)[C@H](O[C@@H]7OC[C@@H](O)[C@H](O)[C@H]7OC(=O)/C=C/c7ccccc7)[C@H]6O[C@@H]6OC[C@@H](O)[C@H](O[C@@H]7OC[C@](O)(CO)[C@H]7O)[C@H]6O)[C@H](O)C[C@@]5(C)[C@]4(C)CC[C@H]3C2(C)C)O[C@H](CO[C@@H]2OC[C@H](O)[C@H](O[C@@H]3OC[C@@H](O)[C@H](O)[C@H]3O)[C@H]2O)[C@@H](O[C@@H]2O[C@H](CO)[C@@H](O)[C@H](O)[C@H]2O)[C@@H]1O` were, in that order, 980 nM, 560 nM and 940 nM.

Values taken from ChEMBL document CHEMBL1158842, “Antiproliferative triterpene saponins from Entada africana” (J Nat Prod, 2006).
